Data published in ChEMBL document CHEMBL1629602, “Reconstruction of the phenotypes of methicillin-resistant Staphylococcus aureus by replacement of the staphylococcal cassette chromosome mec with a plasmid-borne copy of Staphylococcus sciuri pbpD gene” (2009).
≈ marks a conversion by molar mass, not a printed value.

Key:
Staphylococcus aureus [1] = test: Antibacterial activity against oxacillin, chloramphenicol, erythromycin-susceptible and tetracycline-resistant Staphylococcus aureus COL-S with SCCmec excised; format: functional
Method in brief: (§1)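 Oxacillin MIC by population analysis: overnight-culture aliquots plated on tryptic soy agar with increasing oxacillin concentrations. CFU counted after 72 h at 30°C.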

Staphylococcus aureus [2] = test: Antibacterial activity against tetracycline-resistant Staphylococcus aureus COL-S carrying SAmecA plasmid; format: functional; method in brief: as §1
Staphylococcus aureus [3] = test: Antibacterial activity against tetracycline-resistant Staphylococcus aureus COL-S carrying SSpbpD plasmid; format: functional; method in brief: as §1
Staphylococcus aureus [4] = test: Antibacterial activity against chloramphenicol-resistant Staphylococcus aureus COL carrying mecI-mecR1 plasmid; format: functional; method in brief: as §1
Staphylococcus aureus [5] = test: Antibacterial activity against chloramphenicol, tetracycline-resistant Staphylococcus aureus COL-S carrying SAmecA/mecI-mecR1 plasmid; format: functional; method in brief: as §1
Staphylococcus aureus [6] = test: Antibacterial activity against chloramphenicol, tetracycline-resistant Staphylococcus aureus COL-S carrying SSpbpD/mecI-mecR1 plasmid; format: functional; method in brief: as §1
Staphylococcus aureus [7] = test: Antibacterial activity against chloramphenicol-susceptible and oxacillin, erythromycin, tetracycline-resistant Staphylococcus aureus COL

CO/N=C(\C(=O)N[C@@H]1C(=O)N2C(C(=O)O)=C(COC(C)=O)CS[C@H]12)c1csc(N)n1 [CEFOTAXIME]
MIC (Staphylococcus aureus [1]): 0.8 µg/mL (≈ 1.76 µM)
MIC (Staphylococcus aureus [2]): 800 µg/mL (≈ 1760 µM)
MIC (Staphylococcus aureus [3]): 200 µg/mL (≈ 439 µM)
MIC (Staphylococcus aureus [4]): 6 µg/mL (≈ 13.2 µM)
MIC (Staphylococcus aureus [5]): 6 µg/mL (≈ 13.2 µM)
MIC (Staphylococcus aureus [6]): 6 µg/mL (≈ 13.2 µM)
MIC (Staphylococcus aureus [7]): 800 µg/mL (≈ 1760 µM)

CC1=C(C(=O)O)N2C(=O)[C@@H](NC(=O)[C@H](N)C3=CCC=CC3)[C@H]2SC1 [CEPHRADINE]
MIC (Staphylococcus aureus [1]): 6 µg/mL (≈ 17.2 µM)
MIC (Staphylococcus aureus [2]): 400 µg/mL (≈ 1140 µM)
MIC (Staphylococcus aureus [3]): 100 µg/mL (≈ 286 µM)
MIC (Staphylococcus aureus [4]): 6 µg/mL (≈ 17.2 µM)
MIC (Staphylococcus aureus [5]): 12 µg/mL (≈ 34.3 µM)
MIC (Staphylococcus aureus [6]): 3 µg/mL (≈ 8.59 µM)
MIC (Staphylococcus aureus [7]): 400 µg/mL (≈ 1140 µM)

CO[C@@]1(NC(=O)Cc2cccs2)C(=O)N2C(C(=O)O)=C(COC(N)=O)CS[C@@H]21 [CEFOXITIN]
MIC (Staphylococcus aureus [1]): 3 µg/mL (≈ 7.02 µM)
MIC (Staphylococcus aureus [2]): 400 µg/mL (≈ 936 µM)
MIC (Staphylococcus aureus [3]): 200 µg/mL (≈ 468 µM)
MIC (Staphylococcus aureus [4]): 3 µg/mL (≈ 7.02 µM)
MIC (Staphylococcus aureus [5]): 6 µg/mL (≈ 14 µM)
MIC (Staphylococcus aureus [6]): 1.5 µg/mL (≈ 3.51 µM)
MIC (Staphylococcus aureus [7]): 800 µg/mL (≈ 1870 µM)

CO/N=C(\C(=O)N[C@@H]1C(=O)N2C(C(=O)O)=CCS[C@H]12)c1csc(N)n1 [CEFTIZOXIME]
MIC (Staphylococcus aureus [1]): 0.8 µg/mL (≈ 2.09 µM)
MIC (Staphylococcus aureus [2]): 800 µg/mL (≈ 2090 µM)
MIC (Staphylococcus aureus [3]): 400 µg/mL (≈ 1040 µM)
MIC (Staphylococcus aureus [4]): 3 µg/mL (≈ 7.82 µM)
MIC (Staphylococcus aureus [5]): 3 µg/mL (≈ 7.82 µM)
MIC (Staphylococcus aureus [6]): 12 µg/mL (≈ 31.3 µM)
MIC (Staphylococcus aureus [7]): 800 µg/mL (≈ 2090 µM)

N[C@@H]1CONC1=O [CYCLOSERINE]
MIC (Staphylococcus aureus [2]): 8 µg/mL (≈ 78.4 µM)
MIC (Staphylococcus aureus [3]): 0.75 µg/mL (≈ 7.35 µM)
MIC (Staphylococcus aureus [7]): 1 µg/mL (≈ 9.79 µM)

Cc1onc(-c2ccccc2)c1C(=O)N[C@@H]1C(=O)N2[C@@H]1SC(C)(C)[C@@H]2C(=O)O [OXACILLIN]
MIC (Staphylococcus aureus [1]): 0.8 µg/mL (≈ 1.99 µM)
MIC (Staphylococcus aureus [2]): 400 µg/mL (≈ 996 µM)
MIC (Staphylococcus aureus [3]): 400 µg/mL (≈ 996 µM)
MIC (Staphylococcus aureus [4]): 0.4 µg/mL (≈ 0.996 µM)
MIC (Staphylococcus aureus [5]): 0.8 µg/mL (≈ 1.99 µM)
MIC (Staphylococcus aureus [6]): 0.4 µg/mL (≈ 0.996 µM)
MIC (Staphylococcus aureus [7]): 800 µg/mL (≈ 1990 µM)
